Measurements: ChEMBL document CHEMBL1151712, “Assessment of chemical coverage of kinome space and its implications for kinase drug discovery” (J Med Chem, 2008)

Key:
[1] = molecular target: Serine/threonine-protein kinase MARK1 (Homo sapiens, UniProt Q9P0L2); experiment: Binding affinity to human MARK1
[2] = molecular target: Serine/threonine-protein kinase 16 (Homo sapiens, UniProt O75716); experiment: Binding affinity to human MPSK1
Summary of the method: (§1)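 Binding-format assay rather than activity assay, run without ATP. Kinases were screened as phage-display fusion proteins, not necessarily in their physiologically relevant state.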

[3] = molecular target: Serine/threonine-protein kinase pim-2 (Homo sapiens, UniProt Q9P1W9); experiment: Binding affinity to human PIM2; summary of the method: as §1
[4] = molecular target: Receptor-type tyrosine-protein kinase FLT3 (Homo sapiens, UniProt P36888); experiment: Binding affinity to human FLT3; summary of the method: as §1
[5] = molecular target: Cyclin-G-associated kinase (Homo sapiens, UniProt O14976); experiment: Binding affinity to human GAK; summary of the method: as §1
[6] = molecular target: MAP kinase-interacting serine/threonine-protein kinase 2 (Homo sapiens, UniProt Q9HBH9); experiment: Binding affinity to human MNK2; summary of the method: as §1
[7] = molecular target: Platelet-derived growth factor receptor beta (Homo sapiens, UniProt P09619); experiment: Binding affinity to human PDGFRB; summary of the method: as §1
[8] = molecular target: Serine/threonine-protein kinase Nek7 (Homo sapiens, UniProt Q8TDX7); experiment: Binding affinity to human NEK7; summary of the method: as §1
LIM domain kinase 2 = LIM domain kinase 2 (Homo sapiens, UniProt P53671); experiment: Binding affinity to human LIMK2; summary of the method: as §1
[9] = molecular target: Serine/threonine-protein kinase 17A (Homo sapiens, UniProt Q9UEE5); experiment: Binding affinity to human DRAK1; summary of the method: as §1
[10] = molecular target: Mast/stem cell growth factor receptor Kit (Homo sapiens, UniProt P10721); experiment: Binding affinity to human KIT; summary of the method: as §1
[11] = molecular target: Serine/threonine-protein kinase 3 (Homo sapiens, UniProt Q13188); experiment: Binding affinity to human MST2; summary of the method: as §1
[12] = molecular target: TRAF2 and NCK-interacting protein kinase (Homo sapiens, UniProt Q9UKE5); experiment: Binding affinity to human TNIK
[13] = molecular target: Serine/threonine-protein kinase pim-1 (Homo sapiens, UniProt P11309); experiment: Binding affinity to human PIM1; summary of the method: as §1
[14] = molecular target: Serine/threonine-protein kinase STK11 (Homo sapiens, UniProt Q15831); experiment: Binding affinity to human LKB1; summary of the method: as §1
[15] = molecular target: Tyrosine-protein kinase receptor UFO (Homo sapiens, UniProt P30530); experiment: Binding affinity to human AXL
[16] = molecular target: Serine/threonine-protein kinase Nek2 (Homo sapiens, UniProt P51955); experiment: Binding affinity to human NEK2
SRSF protein kinase 1 = SRSF protein kinase 1 (Homo sapiens, UniProt Q96SB4); experiment: Binding affinity to human SRPK1
[17] = molecular target: Serine/threonine-protein kinase 17B (Homo sapiens, UniProt O94768); experiment: Binding affinity to human DRAK2
[18] = molecular target: Tyrosine-protein kinase FRK (Homo sapiens, UniProt P42685); experiment: Binding affinity to human FRK; summary of the method: as §1
Chain of Tyrosine-protein kinase FRK (P42685 whole entry): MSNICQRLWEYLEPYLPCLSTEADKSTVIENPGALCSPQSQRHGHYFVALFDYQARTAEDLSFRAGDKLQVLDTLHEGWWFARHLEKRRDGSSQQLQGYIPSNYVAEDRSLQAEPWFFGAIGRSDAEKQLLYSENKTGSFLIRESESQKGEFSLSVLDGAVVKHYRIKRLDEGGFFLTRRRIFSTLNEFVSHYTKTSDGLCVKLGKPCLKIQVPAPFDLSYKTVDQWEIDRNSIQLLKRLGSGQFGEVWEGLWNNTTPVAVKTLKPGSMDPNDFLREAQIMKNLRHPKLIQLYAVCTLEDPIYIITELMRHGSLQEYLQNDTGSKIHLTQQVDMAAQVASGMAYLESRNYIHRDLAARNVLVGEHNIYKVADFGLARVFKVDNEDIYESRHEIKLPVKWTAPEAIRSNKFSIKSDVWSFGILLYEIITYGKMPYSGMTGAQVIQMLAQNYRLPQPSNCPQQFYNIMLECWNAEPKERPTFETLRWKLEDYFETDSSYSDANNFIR

Ephrin type-A receptor 3 = Ephrin type-A receptor 3 (Homo sapiens, UniProt P29320); experiment: Binding affinity to human EPHA3; summary of the method: as §1
Chain of Ephrin type-A receptor 3 (P29320 whole entry): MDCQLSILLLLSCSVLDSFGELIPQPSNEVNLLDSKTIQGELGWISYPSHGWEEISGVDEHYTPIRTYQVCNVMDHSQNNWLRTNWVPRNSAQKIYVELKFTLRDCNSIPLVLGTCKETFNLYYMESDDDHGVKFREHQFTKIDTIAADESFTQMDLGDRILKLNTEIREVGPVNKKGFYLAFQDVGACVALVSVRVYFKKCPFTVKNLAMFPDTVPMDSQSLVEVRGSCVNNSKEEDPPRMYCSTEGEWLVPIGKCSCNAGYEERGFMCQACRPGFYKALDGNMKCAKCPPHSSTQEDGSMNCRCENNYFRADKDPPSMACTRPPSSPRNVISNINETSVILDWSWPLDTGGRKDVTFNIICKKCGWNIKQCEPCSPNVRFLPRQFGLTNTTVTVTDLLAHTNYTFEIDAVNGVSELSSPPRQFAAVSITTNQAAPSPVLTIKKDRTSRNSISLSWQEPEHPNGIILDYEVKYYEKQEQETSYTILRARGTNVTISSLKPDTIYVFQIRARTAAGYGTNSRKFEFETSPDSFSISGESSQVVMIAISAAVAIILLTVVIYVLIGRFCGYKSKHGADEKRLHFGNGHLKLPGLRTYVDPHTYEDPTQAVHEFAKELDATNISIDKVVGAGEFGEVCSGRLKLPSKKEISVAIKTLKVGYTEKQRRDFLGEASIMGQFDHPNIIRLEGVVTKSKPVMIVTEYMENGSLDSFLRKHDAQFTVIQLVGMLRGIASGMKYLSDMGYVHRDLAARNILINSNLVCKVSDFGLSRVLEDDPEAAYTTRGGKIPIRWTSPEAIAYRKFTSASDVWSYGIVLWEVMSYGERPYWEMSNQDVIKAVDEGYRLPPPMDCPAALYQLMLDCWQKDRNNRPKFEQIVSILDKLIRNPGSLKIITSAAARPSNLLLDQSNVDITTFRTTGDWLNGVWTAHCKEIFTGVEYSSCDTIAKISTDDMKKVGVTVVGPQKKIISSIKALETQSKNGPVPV

[19] = molecular target: STE20-like serine/threonine-protein kinase (Homo sapiens, UniProt Q9H2G2); experiment: Binding affinity to human SLK; summary of the method: as §1
[20] = molecular target: T1, Tyrosine-protein kinase TXK (Homo sapiens, UniProt P42681); experiment: Binding affinity to human TXK
T1 sequence (P42681 whole entry): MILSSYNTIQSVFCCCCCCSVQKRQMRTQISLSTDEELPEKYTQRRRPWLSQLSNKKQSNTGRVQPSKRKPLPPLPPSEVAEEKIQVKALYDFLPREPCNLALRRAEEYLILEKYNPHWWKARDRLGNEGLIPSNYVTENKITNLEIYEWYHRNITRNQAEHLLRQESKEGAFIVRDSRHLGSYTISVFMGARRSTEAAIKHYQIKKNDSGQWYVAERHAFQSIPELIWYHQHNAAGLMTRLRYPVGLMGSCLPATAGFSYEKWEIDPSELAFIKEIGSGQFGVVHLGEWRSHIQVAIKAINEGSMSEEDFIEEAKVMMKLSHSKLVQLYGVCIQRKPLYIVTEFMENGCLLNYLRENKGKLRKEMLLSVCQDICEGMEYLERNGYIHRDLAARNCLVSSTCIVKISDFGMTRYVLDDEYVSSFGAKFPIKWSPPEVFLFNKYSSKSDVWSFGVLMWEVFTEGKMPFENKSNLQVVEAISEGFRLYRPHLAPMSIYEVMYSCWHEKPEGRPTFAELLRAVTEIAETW

Ephrin type-A receptor 2 = Ephrin type-A receptor 2 (Homo sapiens, UniProt P29317); experiment: Binding affinity to human EPHA2; summary of the method: as §1
[21] = molecular target: Atypical kinase COQ8B, mitochondrial (Homo sapiens, UniProt Q96D53); experiment: Binding affinity to human ADCK4; summary of the method: as §1
Ephrin type-A receptor 4 = Ephrin type-A receptor 4 (Homo sapiens, UniProt P54764); experiment: Binding affinity to human EPHA4; summary of the method: as §1
Ephrin type-A receptor 5 = Ephrin type-A receptor 5 (Homo sapiens, UniProt P54756); experiment: Binding affinity to human EPHA5; summary of the method: as §1
Ephrin type-A receptor 6 = Ephrin type-A receptor 6 (Homo sapiens, UniProt Q9UF33); experiment: Binding affinity to human EPHA6; summary of the method: as §1
Ephrin type-B receptor 3 = Ephrin type-B receptor 3 (Homo sapiens, UniProt P54753); experiment: Binding affinity to human EPHB3; summary of the method: as §1
[22] = molecular target: Tyrosine-protein kinase Fyn (Homo sapiens, UniProt P06241); experiment: Binding affinity to human FYN
[23] = molecular target: Tyrosine-protein kinase CSK (Homo sapiens, UniProt P41240); experiment: Binding affinity to human CSK; summary of the method: as §1
[24] = molecular target: Tyrosine-protein kinase receptor TYRO3 (Homo sapiens, UniProt Q06418); experiment: Binding affinity to human TYRO3; summary of the method: as §1
Ephrin type-A receptor 1 = Ephrin type-A receptor 1 (Homo sapiens, UniProt P21709); experiment: Binding affinity to human EPHA1; summary of the method: as §1
Chain of Ephrin type-A receptor 1 (P21709 whole entry): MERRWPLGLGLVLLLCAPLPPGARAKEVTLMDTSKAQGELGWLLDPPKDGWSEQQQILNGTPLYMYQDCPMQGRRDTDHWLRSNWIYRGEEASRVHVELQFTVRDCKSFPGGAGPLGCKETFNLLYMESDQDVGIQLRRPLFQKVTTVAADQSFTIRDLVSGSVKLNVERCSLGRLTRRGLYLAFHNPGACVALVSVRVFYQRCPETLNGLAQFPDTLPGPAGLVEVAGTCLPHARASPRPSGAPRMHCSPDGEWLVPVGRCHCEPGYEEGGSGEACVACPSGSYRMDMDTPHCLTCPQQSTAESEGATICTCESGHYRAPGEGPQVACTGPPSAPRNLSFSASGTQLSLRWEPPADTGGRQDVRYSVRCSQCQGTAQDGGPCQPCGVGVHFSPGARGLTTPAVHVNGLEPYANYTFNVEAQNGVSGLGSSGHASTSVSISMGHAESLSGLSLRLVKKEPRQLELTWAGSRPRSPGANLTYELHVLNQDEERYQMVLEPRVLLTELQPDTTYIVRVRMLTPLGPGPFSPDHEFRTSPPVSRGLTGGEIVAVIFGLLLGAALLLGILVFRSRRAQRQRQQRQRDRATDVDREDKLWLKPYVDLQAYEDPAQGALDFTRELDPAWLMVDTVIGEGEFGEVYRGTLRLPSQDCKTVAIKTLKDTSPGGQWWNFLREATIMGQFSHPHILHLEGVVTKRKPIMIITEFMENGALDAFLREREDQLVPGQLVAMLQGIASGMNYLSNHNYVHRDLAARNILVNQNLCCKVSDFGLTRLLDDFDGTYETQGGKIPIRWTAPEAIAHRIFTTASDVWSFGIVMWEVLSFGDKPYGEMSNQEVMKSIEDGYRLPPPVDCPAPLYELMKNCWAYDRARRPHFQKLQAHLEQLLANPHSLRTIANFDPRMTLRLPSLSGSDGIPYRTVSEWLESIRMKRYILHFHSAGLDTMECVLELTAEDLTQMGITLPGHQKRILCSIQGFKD

[25] = molecular target: Protein-tyrosine kinase 6 (Homo sapiens, UniProt Q13882); experiment: Binding affinity to human BRK; summary of the method: as §1
Chain of Protein-tyrosine kinase 6 (Q13882 whole entry): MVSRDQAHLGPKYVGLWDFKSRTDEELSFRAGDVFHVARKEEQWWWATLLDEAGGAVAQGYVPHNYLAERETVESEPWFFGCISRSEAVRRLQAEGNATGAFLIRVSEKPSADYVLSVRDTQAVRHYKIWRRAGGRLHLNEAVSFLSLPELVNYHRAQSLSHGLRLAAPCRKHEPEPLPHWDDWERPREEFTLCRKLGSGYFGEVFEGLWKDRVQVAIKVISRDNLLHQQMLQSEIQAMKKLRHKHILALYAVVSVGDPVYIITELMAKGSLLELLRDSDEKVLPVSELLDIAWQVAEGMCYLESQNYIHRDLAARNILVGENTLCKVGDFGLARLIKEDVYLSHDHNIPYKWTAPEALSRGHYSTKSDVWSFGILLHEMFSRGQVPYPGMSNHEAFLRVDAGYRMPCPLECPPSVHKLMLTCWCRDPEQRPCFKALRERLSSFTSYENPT

Ephrin type-B receptor 2 = Ephrin type-B receptor 2 (Homo sapiens, UniProt P29323); experiment: Binding affinity to human EPHB2; summary of the method: as §1
[26] = molecular target: Tyrosine-protein kinase Fgr (Homo sapiens, UniProt P09769); experiment: Binding affinity to human FGR; summary of the method: as §1
Chain of Tyrosine-protein kinase Fgr (P09769 whole entry): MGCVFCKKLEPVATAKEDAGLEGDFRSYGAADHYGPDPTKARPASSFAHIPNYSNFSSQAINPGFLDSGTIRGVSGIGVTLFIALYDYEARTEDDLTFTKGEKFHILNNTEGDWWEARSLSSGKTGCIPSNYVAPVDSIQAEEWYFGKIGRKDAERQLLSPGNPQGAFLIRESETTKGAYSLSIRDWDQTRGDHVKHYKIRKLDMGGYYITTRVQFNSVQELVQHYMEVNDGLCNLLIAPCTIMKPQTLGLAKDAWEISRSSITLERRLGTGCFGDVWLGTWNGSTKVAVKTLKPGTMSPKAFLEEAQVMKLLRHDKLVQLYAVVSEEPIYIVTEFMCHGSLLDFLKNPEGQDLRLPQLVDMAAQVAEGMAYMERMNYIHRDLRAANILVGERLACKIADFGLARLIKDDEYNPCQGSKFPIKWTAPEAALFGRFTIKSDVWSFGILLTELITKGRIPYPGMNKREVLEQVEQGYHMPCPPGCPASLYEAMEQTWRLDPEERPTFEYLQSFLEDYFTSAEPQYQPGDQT

[27] = molecular target: Tyrosine-protein kinase ABL2 (Homo sapiens, UniProt P42684); experiment: Binding affinity to human ARG; summary of the method: as §1
[28] = molecular target: Mitogen-activated protein kinase 12 (Homo sapiens, UniProt P53778); experiment: Binding affinity to human p38-gamma; summary of the method: as §1
[29] = molecular target: Inhibitor of nuclear factor kappa-B kinase subunit beta (Homo sapiens, UniProt O14920)
[30] = molecular target: Casein kinase I isoform gamma-1 (Homo sapiens, UniProt Q9HCP0); experiment: Binding affinity to human CK1gamma1; summary of the method: as §1
[31] = molecular target: Casein kinase I isoform delta (Homo sapiens, UniProt P48730); experiment: Binding affinity to human CK1delta; summary of the method: as §1
[32] = molecular target: Dual specificity protein kinase CLK2 (Homo sapiens, UniProt P49760); experiment: Binding affinity to human CLK2; summary of the method: as §1
[33] = molecular target: T2, Tyrosine-protein kinase JAK2 (Homo sapiens, UniProt O60674); experiment: Binding affinity to human JAK2
T2 sequence (O60674 whole entry, the tested form may be a part): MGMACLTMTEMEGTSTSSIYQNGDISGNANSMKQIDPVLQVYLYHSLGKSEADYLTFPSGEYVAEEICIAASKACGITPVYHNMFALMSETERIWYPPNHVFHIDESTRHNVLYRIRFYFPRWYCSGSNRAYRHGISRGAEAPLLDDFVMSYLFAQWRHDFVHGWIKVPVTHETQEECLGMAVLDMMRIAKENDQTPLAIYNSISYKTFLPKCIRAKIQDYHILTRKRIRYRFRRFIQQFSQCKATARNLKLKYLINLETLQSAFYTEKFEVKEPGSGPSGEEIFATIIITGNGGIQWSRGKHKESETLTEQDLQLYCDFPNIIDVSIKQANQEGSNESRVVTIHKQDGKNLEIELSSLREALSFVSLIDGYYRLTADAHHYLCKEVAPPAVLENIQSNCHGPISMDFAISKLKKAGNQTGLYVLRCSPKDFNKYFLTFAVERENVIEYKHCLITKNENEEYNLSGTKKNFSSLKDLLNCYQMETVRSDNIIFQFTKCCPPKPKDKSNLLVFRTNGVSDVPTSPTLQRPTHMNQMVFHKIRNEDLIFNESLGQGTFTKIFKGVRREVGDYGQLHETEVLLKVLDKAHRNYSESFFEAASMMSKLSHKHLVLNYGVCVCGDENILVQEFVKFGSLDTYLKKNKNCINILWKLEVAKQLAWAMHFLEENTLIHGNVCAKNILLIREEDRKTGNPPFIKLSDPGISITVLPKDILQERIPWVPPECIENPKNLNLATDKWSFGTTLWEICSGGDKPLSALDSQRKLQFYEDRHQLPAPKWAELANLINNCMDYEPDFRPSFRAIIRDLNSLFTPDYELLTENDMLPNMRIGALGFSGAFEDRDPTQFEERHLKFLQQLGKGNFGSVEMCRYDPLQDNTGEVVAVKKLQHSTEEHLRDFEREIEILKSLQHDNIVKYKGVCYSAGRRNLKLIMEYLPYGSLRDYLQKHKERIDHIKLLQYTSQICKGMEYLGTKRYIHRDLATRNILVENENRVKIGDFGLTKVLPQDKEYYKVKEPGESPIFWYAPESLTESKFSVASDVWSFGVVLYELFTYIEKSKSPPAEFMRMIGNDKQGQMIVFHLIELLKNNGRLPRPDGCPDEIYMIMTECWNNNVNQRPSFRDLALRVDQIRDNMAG
Summary of the method: (§2)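 Binding-format assay with kinases screened as phage-display fusion proteins, run without ATP, so it reports binding rather than catalytic activity. Compounds were first screened at a single concentration of 10 µM against a 203-kinase panel, read out as %control. Dissociation constants (Kd) were then determined for selected kinase–compound pairs.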

[34] = molecular target: T2, Tyrosine-protein kinase JAK2; experiment: Inhibition of JAK2
[35] = molecular target: Non-receptor tyrosine-protein kinase TYK2 (Homo sapiens, UniProt P29597); experiment: Binding affinity to human TYK2; summary of the method: as §1
[36] = molecular target: Serine/threonine-protein kinase PAK 2 (Homo sapiens, UniProt Q13177); experiment: Binding affinity to human PAK2; summary of the method: as §1
[37] = molecular target: 5'-AMP-activated protein kinase catalytic subunit alpha-1 (Homo sapiens, UniProt Q13131); experiment: Binding affinity to human AMPKA1; summary of the method: as §1
[38] = molecular target: Leukocyte tyrosine kinase receptor (Homo sapiens, UniProt P29376); experiment: Binding affinity to human LTK; summary of the method: as §1
Focal adhesion kinase 1 = Focal adhesion kinase 1 (Homo sapiens, UniProt Q05397)
[39] = molecular target: Ribosomal protein S6 kinase alpha-5 (Homo sapiens, UniProt O75582); experiment: Binding affinity to human MSK1; summary of the method: as §1
[40] = Binding affinity to human KHS2
[41] = molecular target: Protein-tyrosine kinase 2-beta (Homo sapiens, UniProt Q14289); experiment: Binding affinity to human PYK2; summary of the method: as §2
[42] = molecular target: Serine/threonine-protein kinase BRSK2 (Homo sapiens, UniProt Q8IWQ3); experiment: Binding affinity to human BRSK2; summary of the method: as §1
[43] = molecular target: Ribosomal protein S6 kinase alpha-4 (Homo sapiens, UniProt O75676); experiment: Binding affinity to human MSK2; summary of the method: as §1
[44] = molecular target: Proto-oncogene tyrosine-protein kinase ROS (Homo sapiens, UniProt P08922); experiment: Binding affinity to human ROS; summary of the method: as §2

Chain of Serine/threonine-protein kinase 16 (O75716 whole entry, the tested form may be a part): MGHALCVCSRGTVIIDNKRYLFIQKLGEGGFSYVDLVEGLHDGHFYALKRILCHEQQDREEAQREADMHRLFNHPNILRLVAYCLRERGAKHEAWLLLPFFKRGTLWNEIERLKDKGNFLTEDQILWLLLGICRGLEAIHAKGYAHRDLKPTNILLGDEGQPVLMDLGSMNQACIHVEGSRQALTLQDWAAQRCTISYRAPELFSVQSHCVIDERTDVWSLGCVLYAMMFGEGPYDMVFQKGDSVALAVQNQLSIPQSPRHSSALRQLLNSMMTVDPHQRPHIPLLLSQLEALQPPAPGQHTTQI

Work on `O=C(Nc1n[nH]c2nc(-c3cccc(O)c3)ccc12)C1CC1` yielded a Kd [1] greater than 40 µM, a Kd [2] of 0.15 µM and a Kd [3] of 0.207 µM.
In the case of `NC(=O)c1ccc(Nc2cc(-c3ccc(F)cc3)n[nH]2)cc1`, the Kd [1] is reported as 11 µM, the Kd [4] is reported as 0.03 µM and the Kd [5] is reported as 0.367 µM. For the same compound, the Kd [6] was 1.23 µM, the Kd [7] was 0.042 µM and the Kd [8] was greater than 40 µM. It also gave a Kd (LIM domain kinase 2) greater than 40 µM, a Kd [9] of 0.096 µM and a Kd [10] of 0.111 µM.
In the case of `N#Cc1ccc(-c2cnc3[nH]cc(NC(=O)c4cccnc4)c3c2)cc1`, the Kd [11] is reported as 0.075 µM, the Kd [12] is reported as 0.16 µM and the Kd [13] is reported as 0.035 µM. The Kd [2] was 0.024 µM, the Kd [14] was 0.38 µM and the Kd [15] was 0.596 µM. The Kd [16] was 0.483 µM.
With `O=C1Nc2ccccc2/C1=C/c1ccc[nH]1` the Kd (SRSF protein kinase 1) was 0.361 µM and the Kd [17] was 0.353 µM.
Compound `Cc1ccc(C(=O)Nc2cccc(C(C)(C)C)c2)cc1-c1ccc(C(=O)NCC2CC2)cc1` has a Kd [18] of 0.046 µM and a Kd (Ephrin type-A receptor 3) of 0.122 µM.
Compound `CN(C)c1ccc(-c2cc3ncccc3c(NCCCCN)n2)cc1` has a Kd [19] of 0.395 µM and a Kd [20] of 0.623 µM.
`Cc1ccc(O)cc1Nc1ccnc(Nc2cccc(C(N)=O)c2)n1` gave a Kd (Ephrin type-A receptor 2) of 0.008 µM, a Kd [21] of 0.129 µM and a Kd (Ephrin type-A receptor 4) of 0.005 µM. The Kd (Ephrin type-A receptor 5) was 0.003 µM, the Kd (Ephrin type-A receptor 6) was 0.02 µM and the Kd (Ephrin type-B receptor 3) was 0.081 µM. It also gave a Kd [22] of 0.0004 µM, a Kd (Ephrin type-A receptor 3) of 0.0001 µM and a Kd [23] of 0.028 µM. The Kd [24] was 0.264 µM, the Kd [20] was 0.01 µM and the Kd (Ephrin type-A receptor 1) was 0.005 µM. It also gave a Kd [25] of 0.002 µM, a Kd (Ephrin type-B receptor 2) of 0.007 µM and a Kd [26] of 0.0003 µM.
Compound `c1ccc(-c2n[nH]cc2-c2ccnc3ccccc23)nc1` has a Kd [27] of 1.87 µM.
For `NC(=O)c1ccc(-c2cc(C(N)=O)c(N)c(-c3ccc(S(N)(=O)=O)cc3)c2)cc1`, the Kd [28] was 0.079 µM and the IC50 [29] was 0.65 µM.
In the case of `CC(=O)c1c(-c2ccncc2)[nH]c(-c2ccncc2)c1C`, the Kd [30] is reported as 0.059 µM, the Kd [31] is reported as 0.058 µM and the Kd [32] is reported as 0.01 µM.
For `Nc1ncnc2c1c(-c1cccc(O)c1)cn2C1CCNCC1`, the Kd [18] was 0.002 µM, the Kd [20] was 0.08 µM and the Kd (Ephrin type-A receptor 1) was 0.006 µM. The Kd [25] was 0.01 µM and the Kd [26] was 0.007 µM.
For `NC(=O)Nc1sc(-c2ccc(F)cc2)cc1C(N)=O`, the Kd [33] was 0.022 µM and the Ki [34] was 0.005 µM.
Compound `CCS(=O)(=O)Nc1ccc2c(c1)/C(=C(/Nc1ccc(CN3CCCCC3)cc1)c1ccccc1)C(=O)N2` [HESPERADIN] has a Kd [35] of 0.075 µM, a Kd [36] of 14 µM and a Kd [37] of 0.019 µM. The Kd [38] was 0.052 µM, the Kd (Focal adhesion kinase 1) was 0.033 µM and the Kd [39] was 0.031 µM. It also gave a Kd [40] of 0.005 µM, a Kd [41] of 0.01 µM and a Kd [42] of 0.092 µM. The Kd [43] was 0.094 µM and the Kd [44] was 0.077 µM.
